According to ChEMBL document CHEMBL1126655, “Synthesis and antiviral activity of novel isonucleoside analogs” (J Med Chem, 1993):

Key:
Human betaherpesvirus 5 = assay: Antiviral activity against Human cytomegalovirus (AD169 strain); type: functional; details: read-out: ID50 (the source's name)
Procedure, shortened: (§1)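 WI-38 monolayers were infected, with virus adsorbed for 1–2 h. They were then overlaid with EMEM maintenance medium (1% carboxymethyl cellulose, 2.5% FBS) containing duplicate drug dilutions. Monolayers were stained after 4–6 days at 37 °C. ID50 was taken as the concentration giving 50% plaque reduction versus virus controls. Titrations were done in duplicate.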

Human alphaherpesvirus 1 [1] = assay: Antiviral activity against Herpes simplex virus-1 (Schooler strain); type: functional; details: read-out: ID50 (the source's name); procedure, shortened: as §1
Human alphaherpesvirus 3 [2] = assay: Antiviral activity against Varicella zoster virus (Ellen strain); type: functional; details: read-out: ID50 (the source's name); procedure, shortened: as §1
WI-38 = assay: Tested for growth inhibition against WI-38 cells; type: functional; details: Homo sapiens, read-out: ID50 (the source's name)
Procedure, shortened: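 WI-38 cells seeded at 1.2 × 10^6 per well, incubated overnight at 37 °C, then refed with growth medium (EMEM, 10% FBS) holding serial drug dilutions or none, for 3 more days at 37 °C. Quadruplicate cultures per concentration trypsinized and counted daily for viable cells by trypan blue exclusion.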

Vaccinia virus = assay: Antiviral activity against vaccinia virus (CL strain); type: functional; details: Orthopoxvirus vaccinia; read-out: ID50 (the source's name)
[3] = Antiviral activity against Herpes simplex virus-1 (KOS strain); type: functional; details: Human alphaherpesvirus 1; read-out: ID50 (the source's name); procedure, shortened: as §1
Human alphaherpesvirus 1 [4] = assay: Antiviral activity against Herpes simplex virus-1 (thymidine kinase deficient strains isolated as BVaraU resistant mutants of HSV-1 (KOS)); type: functional; details: read-out: ID50 (the source's name); procedure, shortened: as §1
[5] = system: Cercopithecine alphaherpesvirus 9; assay: Antiviral activity against Simina varicella virus (G815 strain); type: functional; details: read-out: ID50 (the source's name)
Procedure, shortened: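 Simian varicella virus G815 was grown from infected Vero cells and assayed by plaque reduction on Vero monolayers. Virus was adsorbed 1–2 h, then overlaid with EMEM (1% carboxymethyl cellulose, 2.5% FBS) containing duplicate drug dilutions. Staining was after 4–6 days at 37 °C. ID50 was the concentration giving 50% plaque reduction versus virus controls.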

Human alphaherpesvirus 3 [6] = assay: Antiviral activity against Varicella zoster virus (Kanno-Kohmura thymidine kinase deficient strain); type: functional; details: read-out: ID50 (the source's name); procedure, shortened: as §1
Human alphaherpesvirus 3 [7] = assay: Antiviral activity against Varicella zoster virus (Ito strain); type: functional; details: read-out: ID50 (the source's name); procedure, shortened: as §1
Human alphaherpesvirus 3 [8] = assay: Antiviral activity against Varicella zoster virus (Oka strain); type: functional; details: read-out: ID50 (the source's name); procedure, shortened: as §1
Human alphaherpesvirus 3 [9] = assay: Antiviral activity against Varicella zoster virus (ppIIa strain); type: functional; details: read-out: ID50 (the source's name); procedure, shortened: as §1
Human alphaherpesvirus 3 [10] = assay: Antiviral activity against Varicella zoster virus (9021 strain); type: functional; details: read-out: ID50 (the source's name); procedure, shortened: as §1
Human alphaherpesvirus 2 = assay: Antiviral activity against Herpes simplex virus-2 (thymidine kinase deficient strains isolated as BVaraU resistant mutants of HSV-1 (KOS)); type: functional; details: read-out: ID50 (the source's name)
Mus musculus [11] = assay: Protective dose against Herpes simplex virus type type -1 infection in mice at 200 mg/kg; type: functional; details: read-out: PD50
Procedure, shortened: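 Female Swiss-Webster mice (20–23 g), 10 per group, infected intraperitoneally with 10^3 PFU HSV-1 strain Schooler (Vero freeze-thaw extract) in 0.3% BSA-PBS. Subcutaneous dosing in PBS twice daily from 1 h postinfection for 5 days, 12.5–200 mg/kg/day. Survival scored over 21 days; PD50 from survival by probit analysis.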

Mus musculus [12] = assay: Protective dose against Herpes simplex virus type type -2 infection in mice at 200 mg/kg; type: functional; details: read-out: PD50
Procedure, shortened: (§2)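 Female Swiss-Webster mice (20–23 g), 10 per group, infected intraperitoneally with 10^6 PFU HSV-2 strain Curtis (Vero freeze-thaw extract) in 0.3% BSA-PBS. Drug given subcutaneously in PBS twice daily from 1 h postinfection for 5 days, doses 12.5–200 mg/kg/day. Survival followed 21 days; PD50 by probit analysis; mean day of death by Student's t-test versus placebo.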

Mus musculus [13] = assay: Number of survivors against Herpes simplex virus type-2 infection in mice at 25 mg/kg/day; type: functional
Procedure, shortened: (§3)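 Female Swiss-Webster mice (20–23 g, 10 per group) were infected ip with 10^6 PFU HSV-2 Curtis in 0.3% BSA-PBS. Dosing was sc twice daily in PBS from 1 h postinfection for 5 days. Survival was recorded over 21 days. Mean day of death was computed for dead mice and compared with placebo-treated infected controls by Student's t-test.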

Mus musculus [14] = assay: Number of survivors against Herpes simplex virus type-2 infection in mice at 50 mg/kg/day; type: functional; procedure, shortened: as §2
Mus musculus [15] = assay: Number of survivors against Herpes simplex virus type-1 infection in mice at 100 mg/kg/day; type: functional
Procedure, shortened: (§4)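 Female Swiss-Webster mice (20–23 g, 10 per group) were infected ip with 10^3 PFU HSV-1 Schooler in 0.3% BSA-PBS. Drug was given sc twice daily in PBS, starting 1 h postinfection, for 5 days. Survival was followed for 21 days. Mean day of death of dead animals was compared with placebo-treated infected controls by Student's t-test.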

Mus musculus [16] = assay: Number of survivors against Herpes simplex virus type-1 infection in mice at 12.5 mg/kg/day; type: functional; procedure, shortened: as §4
Mus musculus [17] = assay: Number of survivors against Herpes simplex virus type-1 infection in mice at 200 mg/kg/day; type: functional; procedure, shortened: as §4
Mus musculus [18] = assay: Number of survivors against Herpes simplex virus type-1 infection in mice at 25 mg/kg/day; type: functional; procedure, shortened: as §4
Mus musculus [19] = assay: Number of survivors against Herpes simplex virus type-1 infection in mice at 50 mg/kg/day; type: functional; procedure, shortened: as §4
Mus musculus [20] = assay: Number of survivors against Herpes simplex virus type-2 infection in mice at 100 mg/kg/day; type: functional; procedure, shortened: as §3
Mus musculus [21] = assay: Number of survivors against Herpes simplex virus type-2 infection in mice at 12.5 mg/kg/day; type: functional; procedure, shortened: as §3
Mus musculus [22] = assay: Number of survivors against Herpes simplex virus type-2 infection in mice at 150 mg/kg/day; type: functional; procedure, shortened: as §3
Mus musculus [23] = assay: Number of survivors against Herpes simplex virus type-2 infection in mice at 200 mg/kg/day; type: functional; procedure, shortened: as §3
Mus musculus [24] = assay: Day of death in lethal test against herpes simplex virus type-1 at 100 mg/kg/day (mean day of death +/-SD); type: ADME, organism-based; details: in vivo; procedure, shortened: as §4
Mus musculus [25] = assay: Day of death in lethal test against herpes simplex virus type-1 at 12.5 mg/kg/day (mean day of death +/-SD); type: ADME, organism-based; details: in vivo; procedure, shortened: as §4
Mus musculus [26] = assay: Day of death in lethal test against herpes simplex virus type-1 at 200 mg/kg/day (mean day of death +/-SD); type: ADME, organism-based; details: in vivo; procedure, shortened: as §4
Mus musculus [27] = assay: Day of death in lethal test against herpes simplex virus type-1 at 25 mg/kg/day (mean day of death +/-SD); type: ADME, organism-based; details: in vivo; procedure, shortened: as §4
Mus musculus [28] = assay: Day of death in lethal test against herpes simplex virus type-1 at 50 mg/kg/day (mean day of death +/-SD); type: ADME, organism-based; details: in vivo; procedure, shortened: as §4
Mus musculus [29] = assay: Day of death in lethal test against herpes simplex virus type-2 at 100 mg/kg/day (mean day of death +/-SD); type: ADME, organism-based; details: in vivo; procedure, shortened: as §3
Mus musculus [30] = assay: Day of death in lethal test against herpes simplex virus type-2 at 12.5 mg/kg/day (mean day of death +/-SD); type: ADME, organism-based; details: in vivo; procedure, shortened: as §3
Mus musculus [31] = assay: Day of death in lethal test against herpes simplex virus type-2 at 200 mg/kg/day (mean day of death +/-SD); type: ADME, organism-based; details: in vivo; procedure, shortened: as §3
Mus musculus [32] = assay: Day of death in lethal test against herpes simplex virus type-2 at 150 mg/kg/day (mean day of death +/-SD); type: ADME, organism-based; details: in vivo; procedure, shortened: as §3
Mus musculus [33] = assay: Number of survivors against Herpes simplex virus type-1 infection in mice at 150 mg/kg/day; type: functional; procedure, shortened: as §4

SMILES: O=c1ccn([C@@H]2CO[C@H](CO)[C@H]2CO)c(=O)[nH]1
- IC50 (Human betaherpesvirus 5): > 410 µM
- IC50 (Human alphaherpesvirus 1 [1]): > 410 µM
- IC50 (Human alphaherpesvirus 3 [2]): 100 µM

SMILES: Nc1ccn([C@@H]2CO[C@H](CO)[C@H]2CO)c(=O)n1
- IC50 (Human betaherpesvirus 5): 100 µM
- IC50 (Human alphaherpesvirus 1 [1]): 40 µM
- IC50 (WI-38): 160 µM
- IC50 (Vaccinia virus): 400 µM
- IC50 (Human alphaherpesvirus 3 [2]): 0.4 µM

SMILES: Cc1cn([C@@H]2CO[C@H](CO)[C@H]2CO)c(=O)nc1N
- IC50 (Human betaherpesvirus 5): > 390 µM
- IC50 (Human alphaherpesvirus 1 [1]): 390 µM
- IC50 (Human alphaherpesvirus 3 [2]): 200 µM

SMILES: O=c1[nH]c(=O)n([C@@H]2CO[C@H](CO)[C@H]2CO)cc1/C=C/Br
- IC50 (Human betaherpesvirus 5): > 290 µM
- IC50 [3]: 3 µM
- IC50 (Human alphaherpesvirus 1 [1]): 3 µM
- IC50 (Human alphaherpesvirus 1 [4]): > 290 µM
- IC50 [5]: 30 µM
- IC50 (Human alphaherpesvirus 3 [6]): > 300 µM
- IC50 (WI-38): > 800 µM
- IC50 (Vaccinia virus): > 290 µM
- IC50 (Human alphaherpesvirus 3 [2]): 0.1 µM
- IC50 (Human alphaherpesvirus 3 [7]): 0.06 µM
- IC50 (Human alphaherpesvirus 3 [8]): 3 µM
- IC50 (Human alphaherpesvirus 3 [9]): 0.3 µM
- IC50 (Human alphaherpesvirus 3 [10]): 0.5 µM

SMILES: Nc1nc2c(ncn2COCCO)c(=O)[nH]1 [ACYCLOVIR]
- IC50 (Human betaherpesvirus 5): 40 µM
- IC50 (Human alphaherpesvirus 2): > 440 µM
- IC50 [3]: 2 µM
- IC50 (Human alphaherpesvirus 1 [1]): 0.9 µM
- IC50 (Human alphaherpesvirus 1 [4]): > 440 µM
- ED50 (Mus musculus [11]): > 200 mg/kg/day
- ED50 (Mus musculus [12]): > 200 mg/kg/day
- Survivors (Mus musculus [13]): 0
- Survivors (Mus musculus [14]): 1
- Survivors (Mus musculus [15]): 2
- Survivors (Mus musculus [16]): 0
- Survivors (Mus musculus [17]): 2
- Survivors (Mus musculus [18]): 3
- Survivors (Mus musculus [19]): 1
- Survivors (Mus musculus [20]): 2
- Survivors (Mus musculus [21]): 0
- Survivors (Mus musculus [22]): 4
- Survivors (Mus musculus [23]): 5
- Mean day of death (Mus musculus [24]): 9.3
- Mean day of death (Mus musculus [25]): 8.3
- Mean day of death (Mus musculus [26]): 14
- Mean day of death (Mus musculus [27]): 7.8
- Mean day of death (Mus musculus [28]): 9
- Mean day of death (Mus musculus [29]): 13.5
- Mean day of death (Mus musculus [30]): 10
- Mean day of death (Mus musculus [31]): 13
- IC50 [5]: 100 µM
- IC50 (Human alphaherpesvirus 3 [6]): 100 µM
- IC50 (WI-38): > 800 µM
- IC50 (Human alphaherpesvirus 3 [2]): 4 µM
- IC50 (Human alphaherpesvirus 3 [7]): 2 µM
- IC50 (Human alphaherpesvirus 3 [8]): 4 µM
- IC50 (Human alphaherpesvirus 3 [9]): 4 µM
- IC50 (Human alphaherpesvirus 3 [10]): 2 µM
- Mean day of death (Mus musculus [32]): 13
- Survivors (Mus musculus [33]): 2
